Source: ChEMBL document CHEMBL1641571, “Karavilagenin C derivatives as antimalarials” (Bioorg Med Chem, 2011)

Experiments:
[1] = Selectivity index, ratio of IC50 for human MCF7 cells to IC50 for chloroquine-resistant Plasmodium falciparum Dd2; assay type: toxicity, cell-based; conditions: read-out: Ratio IC50
[2] = test system: Plasmodium falciparum; assay: Antimalarial activity against chloroquine-resistant Plasmodium falciparum Dd2 infected in erythrocytes after 48 hrs by SYBR Green 1-based fluorescence assay; assay type: functional, organism-based; conditions: Dd2, 48 h
[3] = Selectivity index, ratio of IC50 for human MCF7 cells to IC50 for chloroquine-sensitive Plasmodium falciparum 3D7; assay type: toxicity, cell-based; conditions: read-out: Ratio IC50
[4] = test system: MCF7; assay: Cytotoxicity against human MCF7 cells after 24 hrs by MTT assay; assay type: functional, cell-based; conditions: MCF7, 24 h
Outline: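 MCF-7 breast cancer cells grown in RPMI 1640 with 10% heat-inactivated horse serum, 2 mM L-glutamine and antibiotics, 5% CO2, 37 °C. 2 × 10^4 cells per well exposed to increasing compound concentrations for 24 h at 37 °C. MTT added (5 mg/mL stock), 4 h, then 10% SDS overnight. OD read at 550 nm (ref 630 nm). IC50 from growth inhibition; mean ± SD, three experiments.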

[5] = test system: Plasmodium falciparum; assay: Antimalarial activity against chloroquine-sensitive Plasmodium falciparum 3D7 infected in erythrocytes after 48 hrs by SYBR Green 1-based fluorescence assay; assay type: functional, organism-based; conditions: 3D7, 48 h

CO[C@H]1C=C2[C@@H](CC[C@H](O)C2(C)C)[C@]2(C)CC[C@]3(C)[C@@H]([C@H](C)C[C@H](C=C(C)C)OC(=O)/C=C/c4ccccc4)CC[C@@]3(C)[C@H]12 [KARAVOATE O]
selectivity ratio [1]: > 5
IC50 [2]: 26.7 µM
selectivity ratio [3]: > 20.3
IC50 [4]: > 133 µM
IC50 [5]: 6.6 µM

CO[C@H]1C=C2[C@@H](CC[C@H](OC(=O)c3ccc([N+](=O)[O-])cc3)C2(C)C)[C@]2(C)CC[C@]3(C)[C@@H]([C@H](C)C[C@H](C=C(C)C)OC(=O)c4ccc([N+](=O)[O-])cc4)CC[C@@]3(C)[C@H]12 [KARAVOATE J]
selectivity ratio [1]: > 6.43
IC50 [2]: 20.7 µM
selectivity ratio [3]: > 7.2
IC50 [4]: > 133 µM
IC50 [5]: 18.6 µM

COc1ccc(C(=O)O[C@H]2CC[C@@H]3C(=C[C@H](OC)[C@@H]4[C@@]3(C)CC[C@]3(C)[C@@H]([C@H](C)C[C@H](C=C(C)C)OC(=O)c5ccc(OC)cc5)CC[C@@]43C)C2(C)C)cc1 [KARAVOATE N]
selectivity ratio [1]: > 2.8
IC50 [2]: 47.9 µM
selectivity ratio [3]: > 55.4
IC50 [4]: > 133 µM
IC50 [5]: 2.4 µM

CCCC(=O)O[C@H]1CC[C@@H]2C(=C[C@H](OC)[C@@H]3[C@@]2(C)CC[C@]2(C)[C@@H]([C@H](C)C[C@H](C=C(C)C)OC(=O)CCC)CC[C@@]32C)C1(C)C [KARAVOATE F]
selectivity ratio [1]: > 15.8
IC50 [2]: 8.4 µM
selectivity ratio [3]: > 19.4
IC50 [4]: > 133 µM
IC50 [5]: 6.9 µM

CCCC(=O)O[C@@H](C=C(C)C)C[C@@H](C)[C@H]1CC[C@@]2(C)[C@@H]3[C@@H](OC)C=C4[C@@H](CC[C@H](O)C4(C)C)[C@]3(C)CC[C@]12C [KARAVOATE E]
selectivity ratio [1]: 116
IC50 [2]: 0.6 µM
selectivity ratio [3]: 20.8
IC50 [4]: 73.8 µM
IC50 [5]: 3.5 µM

CO[C@H]1C=C2[C@@H](CC[C@H](O)C2(C)C)[C@]2(C)C[C@@H](O)[C@]3(C)[C@@H]([C@H](C)C[C@@H](O)C=C(C)C)CC[C@@]3(C)[C@H]12 [CUCURBALSAMINOL C]
selectivity ratio [1]: 0.6
IC50 [2]: 67.6 µM
selectivity ratio [3]: 0.8
IC50 [4]: 43.3 µM
IC50 [5]: 52.7 µM

CO[C@H]1C=C2[C@@H](CC[C@H](OC(C)=O)C2(C)C)[C@]2(C)CC[C@]3(C)[C@@H]([C@H](C)C[C@H](C=C(C)C)OC(C)=O)CC[C@@]3(C)[C@H]12 [KARAVOATE B]
selectivity ratio [1]: 126
IC50 [2]: 0.5 µM
selectivity ratio [3]: 151
IC50 [4]: 68.1 µM
IC50 [5]: 0.5 µM

CO[C@H]1C=C2[C@@H](CC[C@H](O)C2(C)C)[C@]2(C)CC[C@]3(C)[C@@H]([C@H](C)C[C@H](C=C(C)C)OC(C)=O)CC[C@@]3(C)[C@H]12 [KARAVOATE A]
selectivity ratio [1]: 2.5
IC50 [2]: 9.2 µM
selectivity ratio [3]: 3.4
IC50 [4]: 22.9 µM
IC50 [5]: 6.7 µM

CCC(=O)O[C@@H](C=C(C)C)C[C@@H](C)[C@H]1CC[C@@]2(C)[C@@H]3[C@@H](OC)C=C4[C@@H](CC[C@H](O)C4(C)C)[C@]3(C)CC[C@]12C [KARAVOATE C]
selectivity ratio [1]: 0.9
IC50 [2]: 22 µM
selectivity ratio [3]: 3.7
IC50 [4]: 19.1 µM
IC50 [5]: 5.1 µM

CO[C@H]1C=C2[C@@H](CC[C@H](O)C2(C)C)[C@]2(C)CC[C@]3(C)[C@@H]([C@H](C)C[C@@H](O)C=C(C)C)CC[C@@]3(C)[C@H]12 [KARAVELAGENIN C]
selectivity ratio [1]: 1.4
IC50 [2]: 11.2 µM
selectivity ratio [3]: 1.6
IC50 [4]: 16.7 µM
IC50 [5]: 10.4 µM

CO[C@H]1C=C2[C@@H](CC[C@H](O)C2(C)C)[C@]2(C)CC[C@]3(C)[C@@H]([C@H](C)C[C@H](C=C(C)C)OC(=O)c4ccc([N+](=O)[O-])cc4)CC[C@@]3(C)[C@H]12 [KARAVOATE I]
selectivity ratio [1]: > 296
IC50 [2]: 0.5 µM
selectivity ratio [3]: > 51.4
IC50 [4]: > 133 µM
IC50 [5]: 2.6 µM

CO[C@H]1C=C2[C@@H](CC[C@H](O)C2(C)C)[C@]2(C)CC[C@]3(C)[C@@H]([C@H](C)C[C@H](C=C(C)C)OC(=O)c4ccc(Cl)cc4)CC[C@@]3(C)[C@H]12 [KARAVOATE K]
selectivity ratio [1]: > 5.7
IC50 [2]: 23.3 µM
selectivity ratio [3]: > 10
IC50 [4]: > 133 µM
IC50 [5]: 13.3 µM

COc1ccc(C(=O)O[C@@H](C=C(C)C)C[C@@H](C)[C@H]2CC[C@@]3(C)[C@@H]4[C@@H](OC)C=C5[C@@H](CC[C@H](O)C5(C)C)[C@]4(C)CC[C@]23C)cc1 [KARAVOATE M]
selectivity ratio [1]: > 215
IC50 [2]: 0.6 µM
selectivity ratio [3]: > 43.6
IC50 [4]: > 133 µM
IC50 [5]: 1.3 µM

CO[C@H]1C=C2[C@@H](CC[C@H](OC(=O)/C=C/c3ccccc3)C2(C)C)[C@]2(C)CC[C@]3(C)[C@@H]([C@H](C)C[C@H](C=C(C)C)OC(=O)/C=C/c4ccccc4)CC[C@@]3(C)[C@H]12 [KARAVOATE P]
selectivity ratio [1]: > 2.4
IC50 [2]: 56.6 µM
selectivity ratio [3]: > 2
IC50 [4]: > 133 µM
IC50 [5]: 65.2 µM

CO[C@H]1C=C2[C@@H](CC[C@H](OC(=O)c3ccccc3)C2(C)C)[C@]2(C)CC[C@]3(C)[C@@H]([C@H](C)C[C@H](C=C(C)C)OC(=O)c4ccccc4)CC[C@@]3(C)[C@H]12 [KARAVOATE H]
selectivity ratio [1]: > 4.4
IC50 [2]: 30.5 µM
selectivity ratio [3]: > 3.7
IC50 [4]: > 133 µM
IC50 [5]: 36.4 µM

CCC(=O)O[C@H]1CC[C@@H]2C(=C[C@H](OC)[C@@H]3[C@@]2(C)CC[C@]2(C)[C@@H]([C@H](C)C[C@H](C=C(C)C)OC(=O)CC)CC[C@@]32C)C1(C)C [KARAVOATE D]
selectivity ratio [1]: > 350
IC50 [2]: 0.4 µM
selectivity ratio [3]: > 89
IC50 [4]: > 133 µM
IC50 [5]: 1.5 µM

CO[C@H]1C=C2[C@@H](CC[C@H](OC(=O)c3ccc(Cl)cc3)C2(C)C)[C@]2(C)CC[C@]3(C)[C@@H]([C@H](C)C[C@H](C=C(C)C)OC(=O)c4ccc(Cl)cc4)CC[C@@]3(C)[C@H]12 [KARAVOATE L]
selectivity ratio [1]: > 2
IC50 [2]: 66 µM
selectivity ratio [3]: > 5.9
IC50 [4]: > 133 µM
IC50 [5]: 22.5 µM
